Assay results from ChEMBL document CHEMBL1806434, “Acyclic nucleoside phosphonates with a branched 2-(2-phosphonoethoxy)ethyl chain: efficient synthesis and antiviral activity” (Bioorg Med Chem, 2011).
The source made the active and inactive calls. The rule behind the calls is not given here.

How the values were obtained:
[1] = Cytotoxicity against human HEL cells assessed as alteration of cell morphology after 3 days by microscopic analysis; assay type: cell-based
Summary of the method: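 MCC taken as the lowest compound concentration producing microscopically detectable alteration of HEL fibroblast morphology.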

Punta Toro virus = test: Antiviral activity against Punta Toro virus assessed as reduction of virus induced cytopathicity by cell based assay; assay type: functional, organism-based
Summary of the method: (§1)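 Confluent cell monolayers in 96-well plates (HEL, Vero, HeLa, CRFK or MDCK; the cell type per virus is not specified) infected with 100 CCID50 virus or 20 PFU and incubated with serial compound dilutions. Cytopathicity scored once it was complete in untreated infected controls.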

Human alphaherpesvirus 3 [2] = test: Antiviral activity against thymidine kinase-deficient Varicella-zoster virus 07/1 assessed as reduction of virus induced cytopathicity by cell based assay; assay type: functional, organism-based; conditions: for EC50: Human alphaherpesvirus 3, 07/1
Summary of the method: (§2)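 Confluent cell monolayers infected with 100 CCID50 virus, or 20 PFU for plaque assays, then incubated with serial compound dilutions. Host cells listed for the non-HIV panel are HEL fibroblasts, Vero, HeLa, CRFK or MDCK. Cytopathicity is scored, or plaques counted for VZV, once infected untreated controls reach full CPE.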

Human alphaherpesvirus 1 [3] = test: Antiviral activity against thymidine kinase-deficient acyclovir-resistant Herpes simplex virus 1 strain KOS assessed as reduction of virus induced cytopathicity by cell based assay; assay type: functional, organism-based; conditions: for EC50: Human alphaherpesvirus 1, KOS; summary of the method: as §2
Human alphaherpesvirus 1 [4] = test: Antiviral activity against Herpes simplex virus 1 strain KOS assessed as reduction of virus induced cytopathicity by cell based assay; assay type: functional, organism-based; conditions: for EC50: Human alphaherpesvirus 1, KOS; summary of the method: as §2
[5] = test system: Mammalian orthoreovirus 1; test: Antiviral activity against Reovirus-1 assessed as reduction of virus induced cytopathicity by cell based assay; assay type: functional, organism-based; summary of the method: as §1
[6] = test system: Respiratory syncytial virus; test: Antiviral activity against Respiratory syncytial virus Long assessed as reduction of virus induced cytopathicity by cell based assay; assay type: functional, organism-based; summary of the method: as §1
Human alphaherpesvirus 3 [7] = test: Antiviral activity against Varicella-zoster virus strain OKA expressing thymidine kinase assessed as reduction of virus induced cytopathicity by cell based assay; assay type: functional; conditions: for EC50: Human alphaherpesvirus 3, strain Oka vaccine; for Activity: strain Oka vaccine; summary of the method: as §2
Human betaherpesvirus 5 [8] = test: Antiviral activity against Human cytomegalovirus Davis assessed as reduction of virus induced cytopathicity by cell based assay; assay type: functional, organism-based; conditions: for EC50: Human betaherpesvirus 5, Davis; summary of the method: as §2
Human alphaherpesvirus 2 = test: Antiviral activity against Herpes simplex virus 2 strain G assessed as reduction of virus induced cytopathicity by cell based assay; assay type: functional, organism-based; conditions: for EC50: Human alphaherpesvirus 2, strain G; summary of the method: as §2
Human respirovirus 3 = test: Antiviral activity against Human parainfluenza virus 3 assessed as reduction of virus induced cytopathicity by cell based assay; assay type: functional, organism-based; summary of the method: as §1
Sindbis virus = test: Antiviral activity against Sindbis virus assessed as reduction of virus induced cytopathicity by cell based assay; assay type: functional, organism-based; summary of the method: as §1
Vaccinia virus = test: Antiviral activity against Vaccinia virus Lederle assessed as reduction of virus induced cytopathicity by cell based assay; assay type: functional, organism-based; conditions: Orthopoxvirus vaccinia; summary of the method: as §2
Coxsackievirus B4 = test: Antiviral activity against Coxsackievirus B4 assessed as reduction of virus induced cytopathicity by cell based assay; assay type: functional, organism-based; summary of the method: as §1
[9] = test system: Vesicular stomatitis virus; test: Antiviral activity against Vesicular stomatitis virus assessed as reduction of virus induced cytopathicity by cell based assay; assay type: functional, organism-based; summary of the method: as §2
HEL = test: Cytotoxicity against human HEL cells after 3 days by coulter counter; assay type: cell-based; conditions: 72 h
Summary of the method: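 HEL cells seeded at 5 × 10^3 cells/well and allowed to proliferate for 24 h, then exposed to a range of compound concentrations for 3 days at 37 °C. Cells counted with a Coulter counter.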

Human alphaherpesvirus 3 [10] = test: Antiviral activity against Varicella-zoster virus YS expressing thymidine kinase assessed as reduction of virus induced cytopathicity by cell based assay; assay type: functional, organism-based; conditions: for EC50: Human alphaherpesvirus 3, YS
CCRF-CEM = test: Cytostatic activity against human CEM cells; assay type: cell-based
Human betaherpesvirus 5 [11] = test: Antiviral activity against Human cytomegalovirus strain AD169 assessed as reduction of virus induced cytopathicity by cell based assay; assay type: functional, organism-based; conditions: for EC50: Human betaherpesvirus 5, AD169; summary of the method: as §2
L1210 = test: Cytostatic activity against mouse L1210 cells; assay type: functional
FM3A = test: Cytostatic activity against mouse FM3A cells; assay type: functional
Human alphaherpesvirus 3 [12] = test: Antiviral activity against thymidine kinase-deficient Varicella-zoster virus YS/R assessed as reduction of virus induced cytopathicity by cell based assay; assay type: functional, organism-based; conditions: for EC50: Human alphaherpesvirus 3, YS/R

SMILES | MCC at 72 h [1] [µM] | Activity (Punta Toro virus) | EC50 (Human alphaherpesvirus 3 [2]) [µM] | EC50 (Human alphaherpesvirus 1 [3]) [µM] | EC50 (Human alphaherpesvirus 1 [4]) [µM] | Activity [5] | Activity [6] | EC50 (Human alphaherpesvirus 3 [7]) [µM] | EC50 (Human betaherpesvirus 5 [8]) [µM] | EC50 (Human alphaherpesvirus 2) [µM] | Activity (Human respirovirus 3) | Activity (Sindbis virus) | EC50 (Vaccinia virus) [µM] | Activity (Coxsackievirus B4) | Activity [9] | CC50 (HEL) [µM] | Activity (Human alphaherpesvirus 3 [2]) | Activity (Human alphaherpesvirus 1 [3]) | Activity (Human alphaherpesvirus 3 [10]) | Activity (Human alphaherpesvirus 1 [4]) | other results
O=c1[nH]cnc2c1ncn2CCOC(CO)CP(=O)(O)O (stereo not given) | > 315 | inactive | 197 | > 315 | 208 | inactive | inactive | 88 | > 315 | 315 | inactive | inactive | > 315 | inactive | inactive | > 315 | – | – | – | – | –
Nc1ncnc2c1ncn2CCOC(Cc1ccccc1)CP(=O)(O)O (stereo not given) | > 265 | inactive | 4.7 | 53 | 53 | inactive | inactive | 2.9 | 68 | 86 | inactive | inactive | > 265 | inactive | inactive | ≥ 247 | – | – | – | – | EC50 (Human alphaherpesvirus 3 [10]): 2.9 µM; CC50 (CCRF-CEM): 530 µM; EC50 (Human betaherpesvirus 5 [11]): 59 µM; CC50 (L1210): 273 µM; CC50 (FM3A): 90 µM; EC50 (Human alphaherpesvirus 3 [12]): 2.5 µM
Nc1nc(O)c2ncn(COC(CO)CO)c2n1 [GANCICLOVIR] | > 394 | – | – | 0.12 | 0.017 | – | – | – | – | 0.023 | – | – | > 100 | – | – | 543 | – | – | – | – | –
Nc1ncnc2c1ncn2CCOC(COCc1ccccc1)CP(=O)(O)O (stereo not given) | – | inactive | – | – | – | inactive | inactive | – | – | – | inactive | inactive | – | inactive | inactive | – | inactive | inactive | inactive | inactive | Activity (Human alphaherpesvirus 3 [7]): inactive; Activity (Human betaherpesvirus 5 [8]): inactive; Activity (Human alphaherpesvirus 2): inactive; Activity (Human betaherpesvirus 5 [11]): inactive; Activity (Vaccinia virus): inactive; Activity (Human alphaherpesvirus 3 [12]): inactive
O=c1ccn(CCOC(CO)CP(=O)(O)O)c(=O)[nH]1 (stereo not given) | – | inactive | – | – | – | inactive | inactive | – | – | – | inactive | inactive | – | inactive | inactive | – | inactive | inactive | inactive | inactive | Activity (Human alphaherpesvirus 3 [7]): inactive; Activity (Human betaherpesvirus 5 [8]): inactive; Activity (Human alphaherpesvirus 2): inactive; Activity (Human betaherpesvirus 5 [11]): inactive; Activity (Vaccinia virus): inactive; Activity (Human alphaherpesvirus 3 [12]): inactive
Nc1nc2c(ncn2CCOC(CO)CP(=O)(O)O)c(=O)[nH]1 (stereo not given) | > 300 | inactive | > 300 | 261 | 156 | inactive | inactive | > 300 | 165 | 156 | inactive | inactive | > 300 | inactive | inactive | 300 | – | – | – | – | –
CC(CP(=O)(O)O)OCCn1ccc(=O)[nH]c1=O (stereo not given) | > 360 | inactive | 13 | 97 | 43 | inactive | inactive | 6.3 | 34 | 34 | inactive | inactive | > 360 | inactive | inactive | 291 | – | – | – | – | EC50 (Human alphaherpesvirus 3 [10]): 9.9 µM; EC50 (Human betaherpesvirus 5 [11]): 36 µM; EC50 (Human alphaherpesvirus 3 [12]): 12 µM
Nc1nc2c(ncn2CCOC(COCc2ccccc2)CP(=O)(O)O)c(=O)[nH]1 (stereo not given) | > 240 | inactive | 94 | > 240 | > 240 | inactive | inactive | 109 | > 240 | > 240 | inactive | inactive | > 240 | inactive | inactive | > 240 | – | – | – | – | –
Cc1cn(CCOC(C)CP(=O)(O)O)c(=O)[nH]c1=O (stereo not given) | > 342 | inactive | 48 | > 342 | 171 | inactive | inactive | 47 | 248 | 154 | inactive | inactive | > 342 | inactive | inactive | > 342 | – | – | – | – | EC50 (Human betaherpesvirus 5 [11]): 188 µM
O=c1[nH]cnc2c1ncn2CCOC(COCc1ccccc1)CP(=O)(O)O (stereo not given) | – | inactive | – | – | – | inactive | inactive | – | – | – | inactive | inactive | – | inactive | inactive | – | inactive | inactive | inactive | inactive | Activity (Human alphaherpesvirus 3 [7]): inactive; Activity (Human betaherpesvirus 5 [8]): inactive; Activity (Human alphaherpesvirus 2): inactive; Activity (Human betaherpesvirus 5 [11]): inactive; Activity (Vaccinia virus): inactive; Activity (Human alphaherpesvirus 3 [12]): inactive
Nc1ncnc2c1ncn2CCOC(CO)CP(=O)(O)O (stereo not given) | – | inactive | – | – | – | inactive | inactive | – | – | – | inactive | inactive | – | inactive | inactive | – | inactive | inactive | inactive | inactive | Activity (Human alphaherpesvirus 3 [7]): inactive; Activity (Human betaherpesvirus 5 [8]): inactive; Activity (Human alphaherpesvirus 2): inactive; Activity (Human betaherpesvirus 5 [11]): inactive; Activity (Vaccinia virus): inactive; Activity (Human alphaherpesvirus 3 [12]): inactive
CC(CP(=O)(O)O)OCCn1ccc(N)nc1=O (stereo not given) | > 361 | inactive | 168 | > 361 | > 361 | inactive | inactive | 130 | > 361 | > 361 | inactive | inactive | > 361 | inactive | inactive | 307 | – | – | – | – | –
Cc1cn(CCOC(CO)CP(=O)(O)O)c(=O)[nH]c1=O (stereo not given) | – | inactive | – | – | – | inactive | inactive | – | – | – | inactive | inactive | – | inactive | inactive | – | inactive | inactive | inactive | inactive | Activity (Human alphaherpesvirus 3 [7]): inactive; Activity (Human betaherpesvirus 5 [8]): inactive; Activity (Human alphaherpesvirus 2): inactive; Activity (Human betaherpesvirus 5 [11]): inactive; Activity (Vaccinia virus): inactive; Activity (Human alphaherpesvirus 3 [12]): inactive
Nc1nc2c(ncn2COCCO)c(=O)[nH]1 [ACYCLOVIR] | > 444 | – | – | 7.3 | 0.3 | – | – | – | – | – | – | – | > 250 | – | – | 1340 | – | – | – | – | –
CC(CP(=O)(O)O)OCCn1cnc2c(N)nc(N)nc21 (stereo not given) | – | inactive | – | – | – | inactive | inactive | – | – | – | inactive | inactive | – | inactive | inactive | – | inactive | inactive | inactive | inactive | Activity (Human alphaherpesvirus 3 [7]): inactive; Activity (Human betaherpesvirus 5 [8]): inactive; Activity (Human alphaherpesvirus 2): inactive; Activity (Human betaherpesvirus 5 [11]): inactive; Activity (Vaccinia virus): inactive; Activity (Human alphaherpesvirus 3 [12]): inactive
